# From the RNAGym collection of RNA variant scans (doi:10.1126/science.aae0568)
# This sample holds only a part of the variants without activity.
# B1: tRNA (parent)
# chain: GUUCCGUUGGCGUAAUGGUAACGCGUCUCCCUCCUAAGGAGAAGACUGCGGGUUCGAGUCCCGUACGGAACG
# Variants of: B1
# Test: yeast fitness relative to wild type (ratio to wild type); higher = fitter; tRNA-Arg(CCU), competitive growth, 37 C, YPD
# Procedure, shortened: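 Variants of the tRNA-Arg(CCU) gene were chemically synthesised with a 3% per-site mutation rate across 69 sites and placed at the native genomic locus in Saccharomyces cerevisiae. Six parallel replicates of the pooled strains were competed in YPD at 37°C for 24 hours, and gene amplicons from the start and end populations were read by 100-nucleotide paired-end sequencing. Darwinian fitness relative to wild type was derived from changes in genotype frequencies. Genotypes required ≥ 100 starting reads, and estimates < 0.5 were set to 0.5.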
row,Variant,yeast fitness
1,GUCCCGUUGGCGUAAUGGUAACGCGUCUCCCUCCUAAGGAGAAGACUGCGGGUUCGAGUCCCGUACGGAGCG [U3C A70G],0.944
2,GUUCCGUUGGCAUAAUGGUAACGCGUCUCCCUCCUAAGGAGAAGACUGCGGGUUCGAUUCCCGUACGGAGCG [G12A G58U A70G],0.538
3,GUUCCGUUGGCAUAAUGGUAACGCGUCUCCCUCCUAAGGAGAAGACUGCGGGUUAGAGUCCCGUACAGAGCG [G12A C55A G67A A70G],≤ 0.5
4,GUUCCGUUGGCGUAAUGGUAACGCGUCGCCCUCCUCACGAGAAGACUGUGGGUUCGAGUCCCGUACGGAACG [U28G A36C G38C C49U],≤ 0.5
5,GUUCCGUUGGCGUGAUGGUAACGCGUCUCCCUCCUAAGGAGAAGACUGCGGGUUAGAGUCCCGUACGGAACG [A14G C55A],≤ 0.5
6,GUUCAGUUGGCGUAAUGGUAACGCGUCUCCUUCCUAAGGAGAAGACUGCGCGUUCGAGUCCCGUACGGAACG [C5A C31U G51C],0.807
7,GUUCCGUUGGCGUAAUGGUAACGCGUCUCCCUCCUAAGGAGAAGACUGCGGGUUCGAGUCCCGUACGAAUCG [G68A A70U],1.21
8,GUUCCGUUGGCGUAAUGGUAACGGGUCUCCCUCCUAAGGAGAAGACUGCGGGUUCGAGCCCCGUACGGAACG [C24G U59C],0.65
9,GUCCCGUUGGCGUAAUGGUAACGCGUCUCCCUCCUAUGGAGAAGACUGCGGAUUCGCGUACCGUACGGAACG [U3C A37U G52A A57C C60A],≤ 0.5
10,GUUCAGUUGGCGUAAUGGUAACGCGUCUCCCUGCUAAGGAGAAGACUGCGGGUUCGAGUCCCGUUCGGAACG [C5A C33G A65U],≤ 0.5
11,GUUCAGUUGGCGUAAUGGUAACGCGUCUCCCUCCUAAGGAGAAGUCUGCGGGUUCGAGUCCCGUACGGAACG [C5A A45U],0.877
12,GUUCCGUUGGCGUAAUGGUAACGCGUCUGCCUCCUAAGGAGAAGACUGCGGGUUGGGGUCCCGUACGGACCG [C29G C55G A57G A70C],≤ 0.5
13,GUUCCGUUGGCGUAAUGGUAACGCGCCUCCCUCCUACGGCGAAGACUGCGGGUUCGCGUCCCGGACGGAACG [U26C A37C A40C A57C U64G],0.614
14,GUUCCCUUGGCGUAAUGGUAACGUGUCUCCCUCCUAACGGGAAGACUGCGGGUUCGAGUCCCGUGCGGAACG [G6C C24U G38C A40G A65G],≤ 0.5
15,GUCCCGAUGGCGUAAUGGUAACGCGUCGCCCUCCUAAGGAGAUGACUGCGGGUUCCUGUCCCGUACAGAACG [U3C U7A U28G A43U G56C A57U G67A],≤ 0.5
16,GUUCCGUAGCCGUAAUGGUAACGCGUCUCCCUCUUAAGGAGAAGACUGCGGGUUCGAGUCUCGGACGGAACG [U8A G10C C34U C61U U64G],≤ 0.5
17,GUUCCGUUGGCGUAAUGGUAACGCGUCUUCCUCCUAAGGAGCAGACUGCGGGUUCGAGUCCCGUACGGAACG [C29U A42C],0.676
18,GUUCCGUUGGCGUAUUGGUAGCGUGUCUCCCUUCUAAGGCGACGACUGUGGGUUUGAGUCUCGUACGGAACG [A15U A21G C24U C33U A40C A43C C49U C55U C61U],≤ 0.5
19,GUUCCGUUGGCGUAAUGGUAACGCGUCUCCCUCCUAAGGAGAAGACUGCAGGUUCGAGUCCCGUAUGGCACG [G50A C66U A69C],0.531

row,Variant,yeast fitness
1,GUUCCGUUGGCGUGAUGGUAACGCGUCCCCCUCCUAAGGAGAAGACUGCGGGUUCGAGUCCCGUACGAAACG [A14G U28C G68A],≤ 0.5
2,GUUGCGUUGGCGUAAUGGUAACGCGUCUCCCUCCUAAGGAGGAGUCUGCGGGUUCGAGUCCCGUACGGAACG [C4G A42G A45U],0.67
3,GUUCCGUUGGCGUAAUGGUAACGCGUCUCCCUCCUAAGGAGAAGACUGCGGGUUCGAAUCCCGUACGUAGCG [G58A G68U A70G],0.601
4,GUUCCGUUGGCGUAAUGGUAACGCGUUUCCCUCCUAAGGAGAAGACUGCGGGUUCGAGUCCCGUACGCAACG [C27U G68C],0.757
5,GUUCCGUUGGCGUAUUGGUAACGCGUCUCCCUUCUAAGGAGAAGACUGCGGGUUCAAGUCCCGUACGGAACG [A15U C33U G56A],≤ 0.5
6,GAUCCGUUGGCGAAAUGGUAACGAGUCUCCCUCCUAAGGAGAAGCCUGCGGGUUCGAGUCCCGUACGGAACG [U2A U13A C24A A45C],≤ 0.5
7,GUUCCGUUGGCGUAAUGGUAACGCGUCUCGCUCCUAAGGAGAAGACUGAGGGUUCAAGUGCCGUACGCAACG [C30G C49A G56A C60G G68C],0.541
8,GUUCCGAUGGCGUAAUGGUAACGCGUCUCCCUCCUAAGGAGACGACUACGGGUUCGCGUCCCGUACGUAACG [U7A A43C G48A A57C G68U],≤ 0.5
9,GUUCCAUUGGCGUAAUGGUAACGCGUCUCCCUCCUAAGGAGAUGACUGCGGGUUCGAGUCCCGUACGGAACG [G6A A43U],0.747
10,GUUUCGUCGGCGUAAUGGUGACGCGUCUCCCUCCUAAGGAGACGACUGAGGGUUCGAGUCCCGUAAGGAACG [C4U U8C A20G A43C C49A C66A],≤ 0.5
11,GUCCGGUUGGCGUAAUGGGAACGCGUCUCCAUCCUAAGGAGAAGAAUGCGGGUUCAUGUCCCGUACGGAACG [U3C C5G U19G C31A C46A G56A A57U],≤ 0.5
12,GUUCCGUUGGCGUAAUGGUAUCGCGUCUCCCUCCUAAGGAGAAGACUGCGGGUUCGAGUCCCCUACGGAACG [A21U G63C],0.633
13,GUGCCGUUGGUGUAAUGGUAACGCGUCUCCCUCCUAAGGUGAAGACUGCGGGUUCGAGUCCCGUACGGAACG [U3G C11U A40U],0.529
14,GUUUCGUUGGCGUAAUGGUAACGCGUCUCGCUCCUUAGGAGAAGACUGCGGGUUCGAGUCCCGUACGGAACG [C4U C30G A36U],0.563
15,GUUUCGUUGACGCAAUGGUAACGUGUCUCCCUCCUAAGGAGAAGACUGCGGGUUCGAGUCCCGUACGGAACG [C4U G10A U13C C24U],0.741
16,GUUCCGUUGGCGUAAUGGUAACGCGUCUCCCUCCAGAGGAGAAGACUAUGGGUUCGAGUCCCGUACGGAACG [U35A A36G G48A C49U],≤ 0.5
17,GUUCCGUUGGCGUAAUGGUAACGCGUCUCCUUCCUAAGGAGAAGUCUGCGGGUUCCAGUCCCGUACGGAACG [C31U A45U G56C],≤ 0.5
18,GUUCCGGUGGCGUAAUGGUAACGCGUCUCCCUCCUAAGGAGAAGACUGCGGGUUCGAGCCCCGUACGGUACG [U7G U59C A69U],0.717
19,GUUCCGUUAGCGUAAUGGUAAGGCGUCUCCCUCCUAAGGAGAAGACUGCGGGUUCGAGUCCCGUACAGAACG [G9A C22G G67A],0.648
